From ChEMBL document CHEMBL1134641, “Progress toward the development of a safe and effective agent for treating reentrant cardiac arrhythmias: synthesis and evaluation of ibutilide analogues with enhanced metabolic stability and diminished proarrhythmic potential” (2001)

Key:
[1] = species on record: Homo sapiens; test: Metabolic stability in relative to 31E observed on incubation with human liver microsomes; format: functional; details: Microsome
How it was run: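 Pooled human liver microsomes, 1 mg protein/mL, in 50 mM potassium phosphate pH 7.4. Substrate at 0.4-0.5 µM final; preincubated at 37 °C, then started with an NADPH-generating system (isocitrate/isocitrate dehydrogenase). Aliquots taken up to 20 min and quenched in acetonitrile. Remaining substrate measured by reversed-phase HPLC with fluorescence detection. Log-concentration vs time slope taken; ratio reported as reference slope/test slope; values >20 treated as stable. Three experiments.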

[2] = species on record: Oryctolagus cuniculus; test: Mean dose of test compound at which a statistically significant increase was first observed and the dose for the maximum increase in QTc interval in rabbits (0.25-5.0); format: functional
How it was run: (§1)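 Male New Zealand white rabbits (2.5-3.5 kg), anesthetized and instrumented. Methoxamine infused at 10 µg/kg/min; methoxamine baseline taken after 15 min. Compound, dissolved in 0.1 M fumaric acid in absolute EtOH and diluted with saline, given as a continuous iv infusion of 5 mg/kg over 30 min. QTc (QT/√RR) and MAPD90 followed over time; cumulative mg/kg dose recorded at first significant rise (one-way ANOVA, p≤0.05) and at maximum rise.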

[3] = species on record: Oryctolagus cuniculus; test: Mean dose at which EADs (early after depolarizations) began to develop in rabbits; format: functional
How it was run: (§2)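 Male New Zealand white rabbits (2.5-3.5 kg), anesthetized and instrumented. Methoxamine infused at 10 µg/kg/min; baseline taken after 15 min. Compound in 0.1 M fumaric acid/EtOH diluted with saline, infused IV at 5 mg/kg over 30 min. Readouts: QTc and MAPD90 maxima vs methoxamine baseline, with accumulated dose, and dose at EAD or PVT onset. ANOVA, p ≤ 0.05.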

[4] = species on record: Oryctolagus cuniculus; test: Mean dose at which PVTs (Polymorphic ventricular tachyarrhythmias) were observed in rabbits; format: functional, Cardiac ventricle; how it was run: as §2
[5] = species on record: Oryctolagus cuniculus; test: Maximum increase in the ventricular monophasic action potential duration at 90% repolarization from the methoxamine infusion baseline in rabbits; format: functional, Cardiac ventricle; how it was run: as §2
[6] = system: Oryctolagus cuniculus; test: In vivo evaluation of potential efficacy observed as the maximum increase in QTc interval from the methoxamine infusion baseline in rabbits; format: functional; how it was run: as §2
[7] = species on record: Oryctolagus cuniculus; test: Mean dose of test compound at which a statistically significant increase was first observed and the dose for the maximum increase in MAPD90 in rabbits (0.5-1.0); format: functional; how it was run: as §1
[8] = species on record: Oryctolagus cuniculus; test: Mean dose of test compound at which a statistically significant increase was first observed and the dose for the maximum increase in MAPD90 in rabbits (0.1-0.25); format: functional; how it was run: as §2
[9] = species on record: Oryctolagus cuniculus; test: Mean dose of test compound at which a statistically significant increase was first observed and the dose for the maximum increase in QTc interval in rabbits (0.1-1.0); format: functional; how it was run: as §1
[10] = species on record: Oryctolagus cuniculus; test: Mean dose of test compound at which a statistically significant increase was first observed and the dose for the maximum increase in QTc interval in rabbits (0.1-0.25); format: functional; how it was run: as §1
[11] = species on record: Oryctolagus cuniculus; test: Mean dose of test compound at which a statistically significant increase was first observed and the dose for the maximum increase in MAPD90 in rabbits (0.25-0.5); format: functional; how it was run: as §2
[12] = species on record: Oryctolagus cuniculus; test: Mean dose of test compound at which a statistically significant increase was first observed and the dose for the maximum increase in QTc interval in rabbits; format: functional; how it was run: as §1
[13] = species on record: Oryctolagus cuniculus; test: Mean dose of test compound at which a statistically significant increase was first observed and the dose for the maximum increase in MAPD90 in rabbits; format: functional; how it was run: as §2
[14] = species on record: Oryctolagus cuniculus; test: Mean dose of test compound at which a statistically significant increase was first observed and the dose for the maximum increase in MAPD90 in rabbits (0.1-5.0); format: functional; how it was run: as §2
[15] = species on record: Oryctolagus cuniculus; test: Mean dose of test compound at which a statistically significant increase was first observed and the dose for the maximum increase in MAPD90 in rabbits (0.25-5.0); format: functional; how it was run: as §1
[16] = species on record: Oryctolagus cuniculus; test: Mean dose of test compound at which a statistically significant increase was first observed and the dose for the maximum increase in QTc interval in rabbits (0.1-0.5); format: functional; how it was run: as §1
[17] = species on record: Oryctolagus cuniculus; test: Mean dose of test compound at which a statistically significant increase was first observed and the dose for the maximum increase in MAPD90 in rabbits (0.1-2.0); format: functional; how it was run: as §2
[18] = species on record: Oryctolagus cuniculus; test: Mean dose of test compound at which a statistically significant increase was first observed and the dose for the maximum increase in MAPD90 in rabbits (0.25-1.0); format: functional; how it was run: as §1

Structure (SMILES) | Metabolic stability relative to 31E [1] [%] | Dose [3] [mg/kg] | Dose [4] [mg/kg] | MAPD90 [5] [ms] | QTc interval [6] [ms] | Dose [12] [mg/kg] | further results
CCN(CCCCCC(C)F)CCCCc1ccc(NS(C)(=O)=O)cc1 (stereo not drawn) | 300 | 0.2 | 1.1 | 56 | 94 |  | Dose [2]: 0.5 mg/kg; Dose [7]: 1 mg/kg
CCN(CCCCCC(C)(F)F)CCC[C@H](O)c1ccc(NS(C)(=O)=O)cc1 |  | 0.3 | 0.3 | 92 | 106 |  | Dose [8]: 0.25 mg/kg; Dose [9]: 1 mg/kg
CCN(CCCCCC(F)F)CCC[C@H](O)c1ccc(NS(C)(=O)=O)cc1 |  | 0.2 | 0.3 | 123 | 154 |  | Dose [10]: 0.25 mg/kg; Dose [11]: 0.5 mg/kg
CCN(CCCCCC(F)F)CCCC(O)c1ccc(NS(C)(=O)=O)cc1 (stereo not drawn) | > 2000 |  |  |  |  |  | 
CCN(CCCCCC(C)F)CCCC(O)c1ccc(NS(C)(=O)=O)cc1.O=C(O)/C=C/C(=O)O (stereo not drawn) | 1300 | 0.3 | 0.2 | 143 | 166 | 0.25 | Dose [13]: 0.25 mg/kg
CCN(CCCCCCCF)CCC[C@H](O)c1ccc(NS(C)(=O)=O)cc1 | 400 | 0.25 | 0.9 | 76 | 105 |  | Dose [10]: 0.25 mg/kg; Dose [14]: 5 mg/kg
CCCCCCCN(CC)CCC[C@H](O)c1ccc(NS(C)(=O)=O)cc1 |  | 1.6 | 0.2 | 105 | 145 | 0.25 | Dose [15]: 5 mg/kg
CCN(CCCCCC(C)(C)F)CCC[C@H](O)c1ccc(NS(C)(=O)=O)cc1 [TRECETILIDE] |  |  |  | 69 | 83 |  | Dose [14]: 5 mg/kg; Dose [9]: 1 mg/kg
CCN(CCCCCCCF)CCCCc1ccc(NS(C)(=O)=O)cc1 | 100 | 1 | 0.1 | 52 | 96 |  | Dose [16]: 0.5 mg/kg; Dose [17]: 2 mg/kg
CCCCCCCN(CC)CCC[C@@H](O)c1ccc(NS(C)(=O)=O)cc1 | 100 | 0.2 | 0.3 | 69 | 112 | 0.25 | Dose [18]: 1 mg/kg
